Measurements from ChEMBL document CHEMBL4014347, “Targeting Mycolic Acid Transport by Indole-2-carboxamides for the Treatment of Mycobacterium abscessus Infections” (J Med Chem, 2017).
Converted amounts (≈) assume the structure as drawn. The source made the active and inactive calls. No cut-off for these calls is given here.

Assays:
[1] = tested on: Mycobacteroides abscessus; experiment: Antibacterial activity against Mycobacterium abscessus CIP104536 after 3 to 5 days by two fold serial dilution method; type: functional
Method in brief: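 Broth microdilution per CLSI in cation-adjusted Mueller–Hinton broth; exponential-phase inoculum 5 × 10^6 CFU/mL; two-fold serial dilutions from highest concentration, solvent wells as control; 30 °C for 3−5 days; MIC read visually and confirmed by absorbance at 560 nm; triplicate on three independent occasions.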

[2] = tested on: Mycobacterium tuberculosis; experiment: Antibacterial activity against Mycobacterium tuberculosis by AlamarBlue assay; type: functional
[3] = Selectivity index, ratio of IC50 for African green monkey Vero cells to MIC=<90 for Mycobacterium tuberculosis; type: toxicity; settings: read-out: Selectivity Index
[4] = Selectivity index, ratio of IC50 for African green monkey Vero cells to MIC for Mycobacterium abscessus CIP104536; type: toxicity; settings: read-out: Selectivity Index
[5] = tested on: Mycobacteroides abscessus; experiment: Antibacterial activity against CF patient derived Mycobacterium abscessus subsp. abscessus isolate 2524 rough variant after 3 to 5 days by two fold serial dilution method; type: functional
Method in brief: (§1)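 Broth microdilution in cation-adjusted Mueller−Hinton broth per CLSI; inoculum 5 × 10^6 CFU/mL of exponential-phase bacteria; two-fold serial dilutions, solvent-only wells as control; 30 °C for 3−5 days; MIC read visually and confirmed by absorbance at 560 nm; triplicate on three independent occasions.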

[6] = tested on: Mycobacteroides abscessus; experiment: Antibacterial activity against CF patient derived Mycobacterium abscessus subsp. abscessus isolate 2648 rough variant after 3 to 5 days by two fold serial dilution method; type: functional; method in brief: as §1
[7] = tested on: Mycobacteroides abscessus; experiment: Antibacterial activity against non CF patient derived Mycobacterium abscessus subsp. abscessus isolate CIP104536 smooth variant after 3 to 5 days by two fold serial dilution method; type: functional; method in brief: as §1
[8] = tested on: Mycobacteroides abscessus; experiment: Antibacterial activity against CF patient derived Mycobacterium abscessus subsp. abscessus isolate 3321 smooth variant after 3 to 5 days by two fold serial dilution method; type: functional; method in brief: as §1
[9] = tested on: Mycobacteroides abscessus; experiment: Antibacterial activity against non CF patient derived Mycobacterium abscessus subsp. abscessus isolate 2587 smooth variant after 3 to 5 days by two fold serial dilution method; type: functional; method in brief: as §1
[10] = tested on: Mycobacteroides abscessus; experiment: Antibacterial activity against CF patient derived Mycobacterium abscessus subsp. abscessus isolate 2069 smooth variant after 3 to 5 days by two fold serial dilution method; type: functional; method in brief: as §1
[11] = tested on: Mycobacteroides abscessus; experiment: Antibacterial activity against Addison's disease patient derived Mycobacterium abscessus subsp. massiliense isolate CIP108297 rough variant after 3 to 5 days by two fold serial dilution method; type: functional; method in brief: as §1
[12] = tested on: Mycobacteroides abscessus; experiment: Antibacterial activity against CF patient derived Mycobacterium abscessus subsp. massiliense isolate 111 smooth variant after 3 to 5 days by two fold serial dilution method; type: functional; method in brief: as §1
[13] = tested on: Mycobacteroides abscessus; experiment: Antibacterial activity against CF patient derived Mycobacterium abscessus subsp. massiliense isolate 212 smooth variant after 3 to 5 days by two fold serial dilution method; type: functional; method in brief: as §1
[14] = tested on: Mycobacteroides abscessus; experiment: Antibacterial activity against CF patient derived Mycobacterium abscessus subsp. massiliense isolate 107 smooth variant after 3 to 5 days by two fold serial dilution method; type: functional; method in brief: as §1
[15] = Antibacterial activity against CF patient derived Mycobacterium abscessus subsp. bolletii isolate 108 rough variant after 3 to 5 days by two fold serial dilution method; type: functional; settings: Mycobacteroides abscessus; method in brief: as §1
[16] = Antibacterial activity against CF patient derived Mycobacterium abscessus subsp. bolletii isolate 114 smooth variant after 3 to 5 days by two fold serial dilution method; type: functional; settings: Mycobacteroides abscessus; method in brief: as §1
[17] = Antibacterial activity against Mycobacterium abscessus subsp. bolletii isolate CIP108541 smooth variant after 3 to 5 days by two fold serial dilution method; type: functional; settings: Mycobacteroides abscessus; method in brief: as §1
[18] = tested on: Mycobacteroides abscessus; experiment: Antibacterial activity against Mycobacterium abscessus CIP104536 smooth variant infected in PMA activated THP-1 macrophages assessed as reduction in viable colony forming unit at 3 ug/ml measured upto 4 days post treatment; type: functional
Method in brief: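 THP-1 cells in RPMI with 10% FBS, differentiated with 20 ng/mL PMA for 48 h at 37 °C; infected at MOI 1:2 for 2 h under 5% CO2; washed, 200 μg/mL amikacin for 1 h, washed; drug medium renewed daily; lysed in 1% Triton X100 at 0, 48, 96 h and plated for CFU; triplicates, two independent experiments.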

[19] = tested on: Mycobacteroides abscessus; experiment: Antibacterial activity against Mycobacterium abscessus CIP104536 smooth variant harboring pMV261 MAB_4508_A309P mutant at 0.5 to 1 ug/ml after 3 days; type: functional
Method in brief: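 M. abscessus overexpressing wild-type or A309P MAB_4508 from pMV261 plated on 7H10 agar with 10% OADC containing drug; plates incubated at 30 °C for 3 days before growth inspection.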

[20] = tested on: Mycobacteroides abscessus; experiment: Effect on de novo mycolic acid biosynthesis in Mycobacterium abscessus CIP104536 smooth variant at 6.2 ug/ml preincubated for 1 hr followed by [14C]acetic acid addition measured after 2 hrs by TLC based autoradiography analysis; type: functional
Method in brief: (§2)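 Exponential cultures in 7H9 with OADC exposed to increasing drug concentrations for 1 h at 37 °C with agitation, then labelled with 1 μCi/mL [14C]acetate (56 mCi/mmol) for 2 h; apolar lipids (TMM, TDM) run on TLC in chloroform/methanol/water 40:8:1; MAME and arabinogalactan-bound mycolates in petroleum ether/acetone 95:5; autoradiography.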

[21] = tested on: Mycobacteroides abscessus; experiment: Inhibition of MmpL3 in Mycobacterium abscessus CIP104536 smooth variant assessed as increase in accumulation of trehalose monomycolate up to 6.2 ug/ml preincubated for 1 hr followed by [14C]acetic acid addition measured after 2 hrs by TLC based autoradiography analysis; method in brief: as §2
[22] = tested on: Mycobacteroides abscessus; experiment: Inhibition of MmpL3 in Mycobacterium abscessus CIP104536 smooth variant assessed as reduction in arabinogalactan mycolation preincubated for 1 hr followed by [14C]acetic acid addition measured after 2 hrs by TLC based autoradiography analysis; method in brief: as §2
[23] = Protein binding in rat plasma at 5 uM after 10 mins by LC-MS/MS analysis; type: ADME, cell-free; settings: read-out: PPB (converted)
Method in brief: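 Ultracentrifugation method: 5 μM compound in mouse or rat plasma (from DMSO stock), 10 min at 37 °C; total concentration from incubated plasma, unbound from middle-layer supernatant after 200000g for 4.5 h; niflumic acid internal standard, acetonitrile, filtered, LC-MS/MS.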

[24] = tested on: Mycobacterium tuberculosis; experiment: Inhibition of C-terminal His-tagged Mycobacterium tuberculosis Ag85C expressed in Escherichia coli C41 (DE3) at 2.5 to 50 uM after 1 hr by resorufin butyrate-based fluorescence assay
Method in brief: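 Purified Ag85C mycolyltransferase activity measured with the fluorescent probe resorufin butyrate; compounds tested at 2.5 to 50 μM.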

[25] = biological target: Cytochrome P450 2C19 (Homo sapiens, UniProt P33261); experiment: Inhibition of CYP2C19 in human liver microsomes preincubated for 5 mins followed by NADPH addition measured after 40 mins by LC-MS/MS analysis; type: ADME
[26] = biological target: CYP3A4 (Homo sapiens, UniProt P08684); experiment: Inhibition of CYP3A4 in human liver microsomes preincubated for 5 mins followed by NADPH addition at 10 uM measured after 5 mins by LC-MS/MS analysis relative to control; type: ADME
[27] = biological target: CYP2D6 (Homo sapiens, UniProt P10635); experiment: Inhibition of CYP2D6 in human liver microsomes preincubated for 5 mins followed by NADPH addition at 10 uM measured after 10 mins by LC-MS/MS analysis relative to control; type: ADME
[28] = tested on: Liver; experiment: Intrinsic clearance in mouse liver microsomes at 0.5 uM in presence of NADPH by LC-MS/MS analysis; type: ADME, microsome
Method in brief: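 Compound (0.5 μM) incubated with mouse or rat liver microsomes plus NADPH regenerating system; aliquots every 3 min over 30 min analysed for parent by LC-MS/MS; monoexponential decay rate normalized to microsomal protein, expressed as mL/min/g liver.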

Sequence of Cytochrome P450 2C19 (P33261 whole entry): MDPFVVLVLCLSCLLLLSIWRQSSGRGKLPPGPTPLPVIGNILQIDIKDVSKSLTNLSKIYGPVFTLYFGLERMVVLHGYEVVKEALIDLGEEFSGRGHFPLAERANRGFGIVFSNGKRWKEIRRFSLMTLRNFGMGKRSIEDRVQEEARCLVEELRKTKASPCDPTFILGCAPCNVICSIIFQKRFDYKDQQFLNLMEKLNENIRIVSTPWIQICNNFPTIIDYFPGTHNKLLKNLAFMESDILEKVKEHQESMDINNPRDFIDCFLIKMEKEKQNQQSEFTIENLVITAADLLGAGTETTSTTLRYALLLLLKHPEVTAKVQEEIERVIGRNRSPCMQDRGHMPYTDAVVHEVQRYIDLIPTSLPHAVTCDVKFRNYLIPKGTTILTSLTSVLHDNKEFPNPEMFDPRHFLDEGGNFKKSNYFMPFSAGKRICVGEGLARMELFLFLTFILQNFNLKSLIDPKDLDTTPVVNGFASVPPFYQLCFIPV
Sequence of CYP2D6 (P10635 whole entry): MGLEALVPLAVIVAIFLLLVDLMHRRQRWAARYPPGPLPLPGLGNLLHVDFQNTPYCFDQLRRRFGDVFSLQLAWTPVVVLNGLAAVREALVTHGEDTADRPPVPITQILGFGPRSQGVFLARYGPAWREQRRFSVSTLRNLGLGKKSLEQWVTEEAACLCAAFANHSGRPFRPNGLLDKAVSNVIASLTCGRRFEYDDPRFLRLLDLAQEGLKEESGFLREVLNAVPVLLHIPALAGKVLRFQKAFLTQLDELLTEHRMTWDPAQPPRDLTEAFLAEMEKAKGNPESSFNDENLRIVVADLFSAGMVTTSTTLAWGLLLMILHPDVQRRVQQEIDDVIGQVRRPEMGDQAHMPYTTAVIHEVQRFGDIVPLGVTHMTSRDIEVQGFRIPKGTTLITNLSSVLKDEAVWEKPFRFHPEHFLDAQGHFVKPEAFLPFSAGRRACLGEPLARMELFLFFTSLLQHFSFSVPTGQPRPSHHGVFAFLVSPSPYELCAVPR
Sequence of CYP3A4 (P08684 whole entry): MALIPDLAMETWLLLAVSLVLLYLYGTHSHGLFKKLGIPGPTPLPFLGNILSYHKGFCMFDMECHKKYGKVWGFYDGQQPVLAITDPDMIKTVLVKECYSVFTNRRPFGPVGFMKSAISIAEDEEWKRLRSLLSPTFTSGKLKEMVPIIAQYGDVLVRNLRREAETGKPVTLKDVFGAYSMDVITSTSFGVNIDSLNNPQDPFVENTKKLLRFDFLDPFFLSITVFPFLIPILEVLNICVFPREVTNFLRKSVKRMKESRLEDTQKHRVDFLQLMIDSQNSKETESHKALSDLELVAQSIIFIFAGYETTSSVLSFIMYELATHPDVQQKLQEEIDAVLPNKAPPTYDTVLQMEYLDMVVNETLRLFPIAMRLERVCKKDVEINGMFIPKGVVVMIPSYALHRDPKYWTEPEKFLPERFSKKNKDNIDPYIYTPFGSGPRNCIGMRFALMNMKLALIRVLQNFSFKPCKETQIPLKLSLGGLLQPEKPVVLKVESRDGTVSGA

With `O=C(NC1CCCCCC1)c1cc2c(Cl)cc(Cl)cc2[nH]1` the MIC [1] was 0.125 µg/mL (≈ 0.384 µM), the “MIC=<90” value [2] was 0.0039 µg/mL (≈ 0.012 µM) and the selectivity ratio [3] was 2050 to 4100. It also gave a selectivity ratio [4] of 64 to 128, an MIC [5] of 0.125 µg/mL (≈ 0.384 µM) and an MIC [6] of 0.125 µg/mL (≈ 0.384 µM). The MIC [7] was 0.125 µg/mL (≈ 0.384 µM), the MIC [8] was 0.125 µg/mL (≈ 0.384 µM) and the MIC [9] was 0.125 µg/mL (≈ 0.384 µM). It also gave an MIC [10] of 0.125 µg/mL (≈ 0.384 µM), an MIC [11] of 0.125 µg/mL (≈ 0.384 µM) and an MIC [12] of 0.125 µg/mL (≈ 0.384 µM). It also gave an MIC [13] of 0.125 µg/mL (≈ 0.384 µM), an MIC [14] of 0.25 µg/mL (≈ 0.769 µM) and an MIC [15] of 0.25 µg/mL (≈ 0.769 µM). For the same compound, the MIC [16] was 0.125 µg/mL (≈ 0.384 µM), the MIC [17] was 0.125 µg/mL (≈ 0.384 µM) and the Activity [18] was “Active”. The Activity [19] was “inactive”, the Activity [20] was “inactive” and the inhibition [21] was “Active”. The inhibition [22] was “Dose-dependent effect”, the fraction unbound at 10 min, 5 µM [23] was 0.008 and the inhibition [24] was “inactive”. The IC50 [25] was ≤ 20 µM, the inhibition at 5 min, 10 µM [26] was 1% and the inhibition at 10 min, 10 µM [27] was 10%. It also gave a CLH [28] of 4.8 mL/min/g.
